ChEMBL document CHEMBL1158600, “Phenanthrenes from Dendrobium nobile and their inhibition of the LPS-induced production of nitric oxide in macrophage RAW 264.7 cells” (Bioorg Med Chem Lett, 2010)

Test system: RAW264.7
Assay: Antiinflammatory activity in mouse RAW264.7 cells assessed as inhibition of LPS-induced NO production
Assay type: functional, cell-based
Outline: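 RAW 264.7 cells seeded at 2 × 10^5 cells/mL, stimulated with 1 µg/mL LPS with or without test compound, 37 °C for 24 h. Nitrite in cell-free supernatant measured by Griess reagent (sulfanilamide in phosphoric acid plus N-(1-naphthyl)ethylenediamine), absorbance at 550 nm against sodium nitrite standard curve. IC50 for 50% NO inhibition; triplicate, mean ± SD. Viability checked by CCK assay.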

SMILES	IC50 [µM]
COc1cc2ccc3cc(O)ccc3c2c(OC)c1O	35.7
COc1c(O)cc2ccc3c(OC)ccc(O)c3c2c1OC	20.4
COc1cc(O)cc(CCc2ccc(OC)c(OC)c2)c1	> 50
COc1cc2c(c(O)c1OC)-c1ccc(O)cc1CC2 [EPHEMERANTHOL A]	12
COc1c(O)c(O)cc2c1-c1c(O)cccc1CC2 [EPHENERANTHOL C]	17.6
COc1c(O)cc2c(c1OC)-c1ccc(O)cc1CC2 [ERIANTHRIDIN]	19.5
COc1c(O)c(O)cc2ccc3cccc(O)c3c12 [FIMBRIOL B]	28.9
N=C(N)NN [PIMAGEDINE]	17.5

More lines, now with the values ahead:

IC50 [µM]	SMILES
34.1	COc1cc2c(c(OC)c1O)-c1ccc(O)cc1CC2 [FLAVANTHRIDIN]
> 50	COc1cc(O)cc(CCc2ccc(O)c(OC)c2)c1 [GIGANTOL]
26.4	COc1cc(O)cc2c1-c1c(O)cccc1CC2 [HIRCINOL]
9.6	COc1cc(O)c2c(c1)CCc1cc(O)ccc1-2 [LUSIANTHRIDIN]
27.6	COc1cc(CCc2cc(OC)c(O)c(OC)c2)ccc1O [MOSCATILIN]
